Measured values taken from ChEMBL document CHEMBL1152533, “Synthesis and biological evaluation of 3,4-diaryl-5-aminoisoxazole derivatives” (Bioorg Med Chem, 2009).

Columns and labels:
PC-3 = assay: Cytotoxicity against human PC3 cells after 48 hrs by MTT assay; type: functional, cell-based; settings: PC-3, 48 h
In short: (§1)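 MTT viability assay: cells exposed to compound for 48 h, MTT in RPMI-1640 added for a further 4 h at 37 °C, formazan dissolved in DMSO, absorbance at 570 nm. Triplicate wells, three independent experiments; IC50 (50% viability inhibition) computed by dose-effect analysis and reported as mean of three experiments. CA-4 as positive control.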

A549 = assay: Cytotoxicity against human A549 cells after 48 hrs by MTT assay; type: functional, cell-based; settings: A549, 48 h; in short: as §1
[1] = Cytotoxicity against human ECA109 cells after 48 hrs by MTT assay; type: functional, cell-based; settings: ECa-109, 48 h; in short: as §1
SMMC-7721 [2] = assay: Cytotoxicity against human SMMC7721 cells after 48 hrs by MTT assay; type: functional, cell-based; settings: SMMC-7721, 48 h; in short: as §1
K562 = assay: Cytotoxicity against human K562 cells after 48 hrs by MTT assay; type: functional, cell-based; settings: K562, 48 h; in short: as §1
SMMC-7721 [3] = assay: Cell cycle arrest in human SMMC7721 cells assessed as accumulation at S phase at 1 uM after 24 hrs by propidium iodide staining-based FACS analysis; type: functional
In short: (§2)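 SMMC-7721 cells (5 × 10⁴/mL) exposed 24 h to graded concentrations (0.01–1.0 µM) alongside DMSO and CA-4 controls; washed twice in PBS, fixed in 75% ethanol at −20 °C, RNase-treated at 37 °C for 0.5 h, stained with propidium iodide at 4 °C for 15 min, then analysed by flow cytometry for G2/M and S fractions.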

SMMC-7721 [4] = assay: Induction of apoptosis in human SMMC7721 cells at 0.5 uM after 48 hrs; type: functional
[5] = Inhibition of bovine tubulin polymerization by fluorescent plate reader analysis; set-up: species or system Bos taurus
SMMC-7721 [6] = assay: Induction of apoptosis in human SMMC7721 cells at 0.1 uM after 48 hrs; type: functional
SMMC-7721 [7] = assay: Cell cycle arrest in human SMMC7721 cells assessed as accumulation at S phase at 0.1 uM after 24 hrs by propidium iodide staining-based FACS analysis; type: functional; in short: as §2
SMMC-7721 [8] = assay: Cell cycle arrest in human SMMC7721 cells assessed as accumulation at G2/M phase at 0.1 uM after 24 hrs by propidium iodide staining-based FACS analysis; type: functional; in short: as §2
SMMC-7721 [9] = assay: Induction of apoptosis in human SMMC7721 cells at 1 uM after 48 hrs; type: functional
SMMC-7721 [10] = assay: Cell cycle arrest in human SMMC7721 cells assessed as accumulation at G2/M phase at 1 uM after 24 hrs by propidium iodide staining-based FACS analysis; type: functional; in short: as §2

IC50 [5]	Compound	IC50 (PC-3)	IC50 (A549)	IC50 [1]	IC50 (SMMC-7721 [2])	IC50 (K562)	Activity (SMMC-7721 [3])	Activity (SMMC-7721 [4])	Activity (SMMC-7721 [6])	Activity (SMMC-7721 [7])	Activity (SMMC-7721 [8])	Activity (SMMC-7721 [9])	Activity (SMMC-7721 [10])
	COc1ccc(-c2noc(NC(C)=O)c2-c2cc(OC)c(OC)c(OC)c2)cc1OCc1ccccc1	> 50 µM	> 50 µM	> 50 µM									
	COc1ccc(-c2noc(NC(C)=O)c2-c2cc(OC)c(OC)c(OC)c2)cc1O	> 50 µM	> 50 µM	> 50 µM									
	COc1ccc(-c2noc(NC(C)=O)c2-c2cc(OC)c(OC)c(OC)c2)cc1	> 50 µM	> 50 µM	> 50 µM	> 50 µM	1 µM							
	COc1ccc(/C=C\c2cc(OC)c(OC)c(OC)c2)cc1O [COMBRETASTATIN A4]	5.4 µM	0.42 µM	4.5 µM	3.22 µM	0.046 µM							
	COc1cc(-c2noc(N)c2-c2cc(OC)c(OC)c(OC)c2)cc(OC)c1OC	> 50 µM	> 50 µM	> 50 µM	> 50 µM	3.65 µM							
	COc1ccc(-c2c(-c3cc(OC)c(OC)c(OC)c3)noc2NC(C)=O)cc1OC	> 50 µM	19.8 µM	17.7 µM	46.3 µM	3.71 µM							
	COc1cc(-c2noc(NC(C)=O)c2-c2ccc(Cl)cc2)cc(OC)c1OC	1.91 µM	24.9 µM	9.53 µM	> 50 µM	3.62 µM							
	COc1cc(-c2noc(N(C(C)=O)C(C)=O)c2-c2ccc(Cl)cc2)cc(OC)c1OC	2.63 µM	> 50 µM	39.8 µM	> 50 µM	3.96 µM							
	COc1cc(-c2noc(N)c2-c2ccc(Cl)cc2)cc(OC)c1OC	> 50 µM	> 50 µM	> 50 µM	> 50 µM	0.64 µM							
	COc1ccc(-c2noc(N)c2-c2cc(OC)c(OC)c(OC)c2)cc1OCc1ccccc1	> 50 µM	38.2 µM	> 50 µM									
2.1 µM	COc1ccc(-c2c(-c3cc(OC)c(OC)c(OC)c3)noc2N(C(C)=O)C(C)=O)cc1	0.36 µM	0.43 µM	0.39 µM	1.36 µM	0.068 µM	24.3%	70%	37%	50.4%	41.5%	72%	70%
	COc1ccc(-c2noc(N)c2-c2cc(OC)c(OC)c(OC)c2)cc1OC	> 50 µM	> 50 µM	1.66 µM	> 50 µM	1.4 µM							
	COc1ccc(-c2noc(N)c2-c2cc(OC)c(OC)c(OC)c2)cc1	15 µM	21.8 µM	9.82 µM	39.8 µM	0.022 µM							
	COc1ccc(-c2noc(N)c2-c2cc(OC)c(OC)c(OC)c2)cc1O	> 50 µM	> 50 µM	> 50 µM									
	COc1ccc(-c2c(-c3cc(OC)c(OC)c(OC)c3)noc2NC(C)=O)cc1	> 50 µM	10.7 µM	10.8 µM	> 50 µM	0.38 µM							
1.8 µM	COc1ccc(-c2c(-c3cc(OC)c(OC)c(OC)c3)noc2N)cc1	3.03 µM	4.49 µM	5.84 µM	12 µM	0.04 µM							
	COc1ccc(-c2c(-c3cc(OC)c(OC)c(OC)c3)noc2N)cc1OC	21.1 µM	> 50 µM	20.6 µM	> 50 µM	1.27 µM							
	COc1ccc(-c2noc(NC(C)=O)c2-c2cc(OC)c(OC)c(OC)c2)cc1OC	> 50 µM	> 50 µM	> 50 µM	> 50 µM	8.75 µM							
	COc1cc(-c2noc(NC(C)=O)c2-c2cc(OC)c(OC)c(OC)c2)cc(OC)c1OC	14.9 µM	21.1 µM	13.9 µM	24.6 µM	3.97 µM							
	COc1ccc(-c2c(-c3cc(OC)c(OC)c(OC)c3)noc2N(C(C)=O)C(C)=O)cc1OC	> 50 µM	> 50 µM	> 50 µM	> 50 µM	4.29 µM							
